Source: ChEMBL document CHEMBL1134481, “Development of a pharmacophore model for histamine H3 receptor antagonists, using the newly developed molecular modeling program SLATE” (J Med Chem, 2001)

Assays:
Format in all cases: tissue-based
Histamine H3 receptor [1] = molecular target: T1, Histamine H3 receptor (Rattus norvegicus, UniProt Q9QYN8); assay: (§1) Ability to displace [3H]Nalpha-methylhistamine from histamine H3 receptors in homogenates of rat cerebral cortex
Procedure, shortened: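 Rat cortex membranes were made by homogenizing in Tris/HCl (50 mM, 5 mM MgCl₂, 145 mM NaCl, pH 7.4) and spinning at 800g, then twice at 40000g. Binding used 30 µg protein and 1 nM [³H]-Nα-methylhistamine with 0.1–10 000 nM compound, in 50 mM Na⁺ phosphate pH 7.4, for 40 min at 25 °C. Samples were filtered on PEI-treated GF/C and counted by scintillation. Ki = IC50/(1+[ligand]/Kd).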

Histamine H3 receptor [2] = molecular target: Histamine H3 receptor (Cavia porcellus, UniProt Q9JI35); assay: Displacement of [3H]Nalpha-methylhistamine from histamine H3 receptors in homogenates of rat cerebral cortex; settings: read-out: pA2 (converted)
Histamine H3 receptor [3] = molecular target: T1, Histamine H3 receptor; assay: as §1; remark: listed apart in the source
Procedure, shortened: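 Binding used 30 µg protein and 1 nM [³H]-Nα-methylhistamine with 0.1–10 000 nM compound, in 50 mM Na⁺ phosphate pH 7.4, for 40 min at 25 °C. Samples were filtered on PEI-treated GF/C and counted by scintillation. Ki = IC50/(1+[ligand]/Kd).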

Sequence of Histamine H3 receptor (Cavia porcellus, UniProt Q9JI35) (Q9JI35 whole entry): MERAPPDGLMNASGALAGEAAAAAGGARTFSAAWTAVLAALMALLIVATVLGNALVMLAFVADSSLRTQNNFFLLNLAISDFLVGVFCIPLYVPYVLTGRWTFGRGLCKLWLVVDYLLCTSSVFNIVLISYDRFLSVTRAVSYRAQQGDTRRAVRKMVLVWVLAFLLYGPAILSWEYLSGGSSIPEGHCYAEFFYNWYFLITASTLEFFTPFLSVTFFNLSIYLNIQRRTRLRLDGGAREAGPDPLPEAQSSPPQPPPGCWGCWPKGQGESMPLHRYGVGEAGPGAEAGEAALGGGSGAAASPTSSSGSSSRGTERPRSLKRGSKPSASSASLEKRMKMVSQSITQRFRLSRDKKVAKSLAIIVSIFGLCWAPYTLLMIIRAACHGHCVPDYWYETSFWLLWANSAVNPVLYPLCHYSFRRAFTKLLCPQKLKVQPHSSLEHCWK
T1 sequence (Q9QYN8 whole entry): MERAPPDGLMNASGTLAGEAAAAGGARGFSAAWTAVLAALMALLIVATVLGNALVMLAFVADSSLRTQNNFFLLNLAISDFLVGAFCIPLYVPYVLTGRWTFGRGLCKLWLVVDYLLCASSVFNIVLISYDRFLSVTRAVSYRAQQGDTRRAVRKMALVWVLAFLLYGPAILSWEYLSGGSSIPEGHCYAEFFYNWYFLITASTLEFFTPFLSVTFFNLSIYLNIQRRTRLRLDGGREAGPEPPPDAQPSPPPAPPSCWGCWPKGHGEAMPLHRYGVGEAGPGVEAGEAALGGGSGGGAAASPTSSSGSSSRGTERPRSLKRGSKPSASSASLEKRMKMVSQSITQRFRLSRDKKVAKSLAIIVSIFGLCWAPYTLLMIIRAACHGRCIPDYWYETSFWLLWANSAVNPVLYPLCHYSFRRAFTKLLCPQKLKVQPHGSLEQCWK

Ki (Histamine H3 receptor [3]) [nM] | SMILES | Kb (Histamine H3 receptor [2]) [nM] | further results
– | NC(/C=C/C1CC1c1c[nH]cn1)CC1CCCCC1 (stereo unspecified) | – | Ki (Histamine H3 receptor [1]): 0.4 nM
– | c1nc(CCC2CCNCC2)c[nH]1 | 3.98 | –
– | Clc1ccc(CNCCCCCc2c[nH]cn2)cc1 | 1.26 | –
0.501 | Clc1ccc(CN=C(NC2CCCCC2)SCCCc2cnc[nH]2)cc1 | – | –
12.6 | c1nc(CCCS/C(=N/C2CCCCC2)NC2CCCCC2)c[nH]1 | – | –
– | Clc1ccc(Cc2noc(CCCc3cnc[nH]3)n2)cc1 | 7.94 | –
– | O=C(NCCCc1c[nH]cn1)NC1CCCCC1 | 50.1 | –
– | CC(C)(C)CC#CC1CC1c1cnc[nH]1 (stereo unspecified) | – | Ki (Histamine H3 receptor [1]): 0.18 nM
– | O=C(Cc1ccc(Cl)cc1)OCCCc1c[nH]cn1 | – | Ki (Histamine H3 receptor [1]): 14 nM
7.94 | CC/N=C(\NCc1ccc(Cl)cc1)SCCCc1c[nH]cn1 | – | –
> 100000 | CCCS/C(=N/C)NCc1ccc(Cl)cc1 | – | –
– | N=C(Cc1ccc(Cc2cnc[nH]2)cc1)NCc1ccc(Cl)cc1 | – | Ki (Histamine H3 receptor [1]): 7 nM
– | NC(=NCc1ccc(Cl)cc1)SCCCc1cnc[nH]1 [CLOBENPROPIT] | 0.158 | –
– | Ic1ccc(COCCCc2c[nH]cn2)cc1 [IODOPROXYFAN] | 5.01 | –
– | S=C(NC1CCCCC1)N1CCC(c2cnc[nH]2)CC1 [THIOPERAMIDE] | 1.26 | –

SMILES | Ki (Histamine H3 receptor [3]) [nM] | Kb (Histamine H3 receptor [2]) [nM] | further results
C/N=C(/NCc1ccc(Cl)cc1)SCCCc1c[nH]cn1 | 3.16 | – | –
